According to article PMC11437091 (Scientific Reports, 2024):

Key:
[1] = system: subcutaneous MDA-MB-231-luc tumor; experiment: NIRF imaging, subcutaneous tumor model mice; format: in vivo
Outline: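 Female BALB/c-nude mice, 6 weeks old, received 1 × 10^6 MDA-MB-231-luc cells s.c. in PBS with 30% matrigel. The Cy5-labelled test compound (1 µmol) was injected i.v. via tail vein. IVIS whole-body imaging at 48 h used excitation 640 nm and emission 680 nm. Luminescence was read from 10 min after i.p. luciferin 150 mg/kg. Organs and tumour were imaged ex vivo after euthanasia, with semiquantitative fluorescence intensity, n = 3.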

[2] = system: EDB-FN in MDA-MB-231 cells; experiment: confocal immunofluorescence colocalization with EDB-FN; format: cell-based; conditions: confocal microscopy, 1 µM, 37 °C, 2 h
Outline: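 MDA-MB-231 cells were seeded at 1 × 10^5 cells/ml in confocal dishes. They were incubated with 1 µM Cy5-labelled test compound for 2 h at 37 °C, washed six times with PBST, and fixed in 4% paraformaldehyde. Permeabilization used 0.25% Triton X-100 and blocking used 5% BSA for 30 min. Anti-EDB-FN mAb (1:1000) was applied overnight at 4 °C. Alexa Fluor 488 anti-rabbit (4 µg/mL) was applied 1 h at RT. Nuclei were stained with DAPI and imaged by confocal microscopy.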

[3] = system: MCF7 cells; experiment: flow cytometry binding of EDBp-Cy5 to cells; format: cell-based; conditions: 1 µM, 37 °C, 60 min
Outline: (§1)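 Cells were grown in DMEM with 10% FBS at 37 °C and 5% CO2, then seeded at 1 × 10^6 cells/ml in 6-well plates. They were stained with 1 µM Cy5-labelled test compound, or a Cy5-labelled cyclic control peptide, for 60 min at 37 °C. Cells were washed three times with PBS and analysed by flow cytometry for Cy5 signal.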

[4] = system: MDA-MB-231 cells; experiment: flow cytometry binding of EDBp-Cy5 to cells; format: cell-based; conditions: 1 µM, 37 °C, 60 min
Outline: as §1

[5] = system: EMT6 cells; experiment: flow cytometry binding of EDBp-Cy5 to cells; format: cell-based; conditions: 1 µM, 37 °C, 60 min
Outline: as §1

For AVRTSAD-PEG4-K-Cy5 [EDBp-Cy5], the “enrichment in subcutaneous tumor (NIRF imaging)” value ([1]; 48 h after i.v. injection of 1 µmol, whole-body imaging) was “significantly enriched”, the “ex vivo distribution in main organs and tumor (NIRF)” value ([1]; 48 h after injection, organs collected, n = 3) was “observed mainly in the kidney and subcutaneous tumor” and the “colocalization with EDB-FN” value [2] was “colocalized with EDB-FN”. For the same substance, the cell binding ability [3] was “moderate”, the cell binding ability [4] was “high” and the cell binding ability [5] was “moderate”.
